pIC50, pKi: −log10 of the molar value.
Legend:
[1] = (§1) Inhibition of almond seed beta-galactosidase at 1 mM after 90 mins by spectrophotometric analysis; set-up: species or system Prunus dulcis
How it was run: (§2)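 Each enzyme was screened with inhibitor at a single concentration of 1 mM, and percent inhibition was recorded. Reported values are the average of three sets of assays.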

[2] = test system: Prunus dulcis; experiment: as §1; how it was run: as §2
[3] = (§3) Inhibition of almond seed beta-glucosidase at 1 mM after 90 mins by spectrophotometric analysis; set-up: species or system Prunus dulcis; how it was run: as §2
[4] = test system: Prunus dulcis; experiment: as §3; how it was run: as §2
[5] = Inhibition of yeast alpha-glucosidase after 90 mins by spectrophotometric analysis; set-up: species or system Saccharomyces cerevisiae
[6] = Inhibition of Geobacillus toebii BK1 alpha-galactosidase after 90 mins by spectrophotometric analysis
[7] = (§4) Inhibition of almond seed N-Acetyl-beta-D-glucosaminidase at 1 mM after 90 mins by spectrophotometric analysis; set-up: species or system Prunus dulcis; how it was run: as §2
[8] = test system: Prunus dulcis; experiment: as §4; how it was run: as §2
[9] = Competitive inhibition of yeast alpha-glucosidase after 90 mins by Lineweaver-Burke plot analysis; set-up: species or system Saccharomyces cerevisiae
[10] = (§5) Inhibition of almond seed alpha-mannosidase at 1 mM after 90 mins by spectrophotometric analysis; set-up: species or system Prunus dulcis; how it was run: as §2
[11] = test system: Prunus dulcis; experiment: as §5; how it was run: as §2
[12] = (§6) Inhibition of almond seed alpha-galactosidase at 1 mM after 90 mins by spectrophotometric analysis; set-up: species or system Prunus dulcis; how it was run: as §2
[13] = test system: Prunus dulcis; experiment: as §6; how it was run: as §2
[14] = Non-competitive inhibition of Geobacillus toebii BK1 alpha-galactosidase after 90 mins by Lineweaver-Burke plot analysis
[15] = (§7) Inhibition of Geobacillus toebii BK1 alpha-galactosidase at 1 mM after 90 mins by spectrophotometric analysis; how it was run: as §2
[16] = test system: Geobacillus toebii; experiment: as §7; how it was run: as §2
[17] = (§8) Inhibition of yeast alpha-glucosidase at 1 mM after 90 mins by spectrophotometric analysis; set-up: species or system Saccharomyces cerevisiae; how it was run: as §2
[18] = test system: Saccharomyces cerevisiae; experiment: as §8; how it was run: as §2

Ki [1] | inhibition [2] [%] | Ki [3] | inhibition [4] [%] | pIC50 [5] | pIC50 [6] | Ki [7] | inhibition [8] [%] | pKi [9] | Ki [10] | inhibition [11] [%] | Ki [12] | inhibition [13] [%] | pKi [14] | Ki [15] | inhibition [16] [%] | Ki [17] | inhibition [18] [%] | SMILES
Not Active | < 50 | Not Active | < 50 | 2.94 | 3.74 | Not Active | < 50 | 4.15 | Not Active | < 50 | Not Active | < 50 | 4.59 |  |  |  |  | C[C@H]1CC[C@@H](O)[C@@H](C(=O)O)N1
Not Active | < 50 | Not Active | < 50 |  |  | Not Active | < 50 |  | Not Active | < 50 | Not Active | < 50 |  | Not Active | < 50 | Not Active | < 50 | C[C@H]1CC[C@@H](O)[C@@H](CO)N1

Source: ChEMBL document CHEMBL1275387, “Intramolecular reductive cyclization strategy to the synthesis of (-)-6-methyl-3-hydroxy-piperidine-2-carboxylic acid, (+)-6-methyl-(2-hydroxymethyl)-piperidine-3-ol and their glycosidase inhibitory activity” (Bioorg Med Chem, 2010)
